Laboratory results as given in ChEMBL document CHEMBL4689842, “EUbOPEN Chemogenomics Library wave 1” (2021).
Several values for one entry are separate records, joined by “and”; a condition that tells them apart may be missing. Identical values can stand only once.

System: U2OS
Assay: Multiplex assay against U2OS
Assay type: toxicity, cell-based
Conditions: human, 10 µM, compound concentration 10 uM
Summary of the method: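 Per cents of healthy-nucleus cells form the tubulin, mitochondrial-mass and membrane-permeability phenotype values. Live cells were stained at seeding with Hoechst33342, BioTracker Green Microtubule Cytoskeleton Dye, MitoTracker Red and Annexin V Alexa Fluor 680. After compound addition they were imaged on a CQ1 microscope at 37°C and 5% CO2, and CellPathfinder machine-learning gating split them into Hoechst high-intensity objects or normal cells, normal cells into healthy, pyknosed or fragmented nuclei, and pyknosed cells into mitotic or apoptotic.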

## CNCc1ccccc1-c1csc([C@H](C)Nc2nc(C)nc3cc(OC)c(OC)cc23)c1 [BAY-294]
12 h, replicate 1
  Population Apoptotic (%): 76% and 59%
  Population Hoechst High Intensity Objects (%): 7% and 6% and 3%
  Population Membrane Permeable-Phenotype (%): 100% and 75% and 50%
  Population Mitochondria Different-Phenotype (%): 100% and 90% and 41%
  Population Mitotic Cells (%): 23% and 40%
  Population Normal (%): 92% and 93% and 96%
  Population Tubulin-Different-Phenotype (%): 100% and 97%
12 h, replicate 2
  Population Apoptotic (%): 54% and 57% and 68%
  Population Healthy Nuclei (%): 38% and 23% and 66%
  Population Membrane Permeable-Phenotype (%): 88% and 86% and 54%
  Population Mitochondria Different-Phenotype (%): 96% and 93% and 66%
  Population Mitotic Cells (%): 45% and 42% and 31%
  Population Normal (%): 88% and 44%
24 h, replicate 1
  Population Apoptotic (%): 90% and 93% and 54%
  Population Membrane Permeable-Phenotype (%): 100% and 54%
  Population Mitochondria Different-Phenotype (%): 100% and 75%
  Population Normal (%): 94% and 86% and 96%
  Population Pyknosed Nuclei (%): 57% and 70%
  Population Tubulin-Different-Phenotype (%): 100%
24 h, replicate 2
  Population Apoptotic (%): 92% and 52% and 78%
  Population Fragmented Nuclei (%): 30% and 52%
  Population Membrane Permeable-Phenotype (%): 66% and 85%
  Population Mitochondria Different-Phenotype (%): 76% and 92%
  Population Normal (%): 82% and 92% and 45%
  Population Pyknosed Nuclei (%): 55% and 31% and 27%
  Population Tubulin-Different-Phenotype (%): 98% and 85%
48 h, replicate 1
  Population Apoptotic (%): 98%
  Population Fragmented Nuclei (%): 36%
  Population Healthy Nuclei (%): 1%
  Population Hoechst High Intensity Objects (%): 13%
  Population Membrane Permeable-Phenotype (%): 100%
  Population Mitochondria Different-Phenotype (%): 100%
  Population Mitotic Cells (%): 1%
  Population Normal (%): 86%
  Population Pyknosed Nuclei (%): 62%
  Population Tubulin-Different-Phenotype (%): 100%
48 h, replicate 2
  Population Apoptotic (%): 70%
  Population Fragmented Nuclei (%): 44%
  Population Healthy Nuclei (%): 18%
  Population Hoechst High Intensity Objects (%): 61%
  Population Mitotic Cells (%): 30%
  Population Normal (%): 38%
  Population Pyknosed Nuclei (%): 37%

## CN(C)c1ncnc(-c2ccc3nc(Nc4cc(CN5CCN(C(=O)CC(F)(F)F)CC5)ccn4)[nH]c3c2)c1Cl [BAY-440]
12 h, replicate 1
  Population Apoptotic (%): 23%
  Population Fragmented Nuclei (%): 5%
  Population Healthy Nuclei (%): 88% and 91%
  Population Hoechst High Intensity Objects (%): 3% and 1%
  Population Mitochondria Different-Phenotype (%): 32% and 17%
  Population Mitotic Cells (%): 76%
  Population Normal (%): 96% and 98%
  Population Pyknosed Nuclei (%): 6% and 3%
  Total Cell Count: 204 and 178
12 h, replicate 2
  Population Fragmented Nuclei (%): 10% and 7%
  Population Healthy Nuclei (%): 83% and 90%
  Population Hoechst High Intensity Objects (%): 8%
  Population Mitochondria Different-Phenotype (%): 38% and 19%
  Population Mitotic Cells (%): 66% and 100%
  Population Normal (%): 91%
  Population Pyknosed Nuclei (%): 1%
  Total Cell Count: 103 and 116
24 h, replicate 1
  Population Apoptotic (%): 37% and 26%
  Population Fragmented Nuclei (%): 7% and 2%
  Population Healthy Nuclei (%): 81% and 89%
  Population Hoechst High Intensity Objects (%): 3% and 2%
  Population Mitotic Cells (%): 62% and 73%
  Population Normal (%): 96% and 97%
  Population Pyknosed Nuclei (%): 8%
  Total Cell Count: 221 and 230
24 h, replicate 2
  Population Fragmented Nuclei (%): 8% and 3%
  Population Healthy Nuclei (%): 79% and 95%
  Population Hoechst High Intensity Objects (%): 6% and 8%
  Population Mitochondria Different-Phenotype (%): 50% and 33%
  Population Mitotic Cells (%): 50% and 100%
  Population Normal (%): 93% and 91%
  Population Pyknosed Nuclei (%): 11% and 1%
  Total Cell Count: 108 and 135

## COc1ccc(Oc2cc(NCCC(F)(F)F)c3ncc(-c4ccc(C(=O)NC5CC5)c(C)c4)n3n2)c(F)c1F [BAY-1217389]
12 h, replicate 1
  Population Apoptotic (%): 40% and 58%
  Population Fragmented Nuclei (%): 9% and 11%
  Population Healthy Nuclei (%): 83% and 73%
  Population Hoechst High Intensity Objects (%): 4%
  Population Membrane Permeable-Phenotype (%): 66% and 23%
  Population Mitotic Cells (%): 60% and 41%
  Population Normal (%): 95%
  Population Pyknosed Nuclei (%): 7% and 15%
  Population Tubulin-Different-Phenotype (%): 97% and 100%
  Total Cell Count: 148 and 164
12 h, replicate 2
  Population Apoptotic (%): 60% and 55%
  Population Fragmented Nuclei (%): 19%
  Population Healthy Nuclei (%): 85% and 59%
  Population Hoechst High Intensity Objects (%): 17% and 11%
  Population Membrane Permeable-Phenotype (%): 53% and 63%
  Population Mitotic Cells (%): 40% and 45%
  Population Normal (%): 82% and 88%
  Population Tubulin-Different-Phenotype (%): 88%
  Total Cell Count: 114 and 108
24 h, replicate 1
  Population Apoptotic (%): 52% and 69%
  Population Fragmented Nuclei (%): 10% and 14%
  Population Healthy Nuclei (%): 77% and 65%
  Population Hoechst High Intensity Objects (%): 5% and 2%
  Population Membrane Permeable-Phenotype (%): 38% and 41%
  Population Mitochondria Different-Phenotype (%): 44% and 83%
  Population Mitotic Cells (%): 47% and 30%
  Population Normal (%): 94% and 97%
  Population Pyknosed Nuclei (%): 11% and 20%
  Population Tubulin-Different-Phenotype (%): 92% and 99%
  Total Cell Count: 154 and 167
24 h, replicate 2
  Population Apoptotic (%): 50% and 60%
  Population Fragmented Nuclei (%): 13%
  Population Healthy Nuclei (%): 75% and 54%
  Population Hoechst High Intensity Objects (%): 10% and 13%
  Population Membrane Permeable-Phenotype (%): 39% and 78%
  Population Mitochondria Different-Phenotype (%): 59% and 95%
  Population Mitotic Cells (%): 50% and 39%
  Population Normal (%): 89% and 86%
  Population Pyknosed Nuclei (%): 14% and 32%
  Population Tubulin-Different-Phenotype (%): 87% and 100%
  Total Cell Count: 110 and 101
